Assay results from ChEMBL document CHEMBL1125571, “Potent inhibitors of platelet aggregation based upon the Arg-Gly-Asp-Phe sequence of fibrinogen. A proposal on the nature of the binding interaction between the Asp-carboxylate of RGDX mimetics and the platelet GP IIb-IIIa receptor” (J Med Chem, 1992).
Blank lines part the entries; values can stand above or below the molecule they belong to.

How the values were obtained:
[1] = target: T1, Integrin alpha-IIb/beta-3 (Homo sapiens, UniProt P05106+P08514); test: Inhibition of Fibrinogen receptor binding; assay type: protein-complex assay
[2] = target: T1, Integrin alpha-IIb/beta-3; test: Inhibition of 125 I-Fibrinogen binding to Fibrinogen receptor; assay type: protein-complex assay
[3] = target: T1, Integrin alpha-IIb/beta-3; test: Inhibition of 125 I-Fibrinogen binding to Fibrinogen receptor (inactive); assay type: protein-complex assay
[4] = target: T1, Integrin alpha-IIb/beta-3; test: Inhibition of platelet aggregation (PRP) (inactive); assay type: functional
Summary of the method: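 Aggregation of platelets in platelet-rich plasma was induced with ADP, and inhibition of this aggregation was measured.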

T1 sequence (P05106 27-788 limits assumed): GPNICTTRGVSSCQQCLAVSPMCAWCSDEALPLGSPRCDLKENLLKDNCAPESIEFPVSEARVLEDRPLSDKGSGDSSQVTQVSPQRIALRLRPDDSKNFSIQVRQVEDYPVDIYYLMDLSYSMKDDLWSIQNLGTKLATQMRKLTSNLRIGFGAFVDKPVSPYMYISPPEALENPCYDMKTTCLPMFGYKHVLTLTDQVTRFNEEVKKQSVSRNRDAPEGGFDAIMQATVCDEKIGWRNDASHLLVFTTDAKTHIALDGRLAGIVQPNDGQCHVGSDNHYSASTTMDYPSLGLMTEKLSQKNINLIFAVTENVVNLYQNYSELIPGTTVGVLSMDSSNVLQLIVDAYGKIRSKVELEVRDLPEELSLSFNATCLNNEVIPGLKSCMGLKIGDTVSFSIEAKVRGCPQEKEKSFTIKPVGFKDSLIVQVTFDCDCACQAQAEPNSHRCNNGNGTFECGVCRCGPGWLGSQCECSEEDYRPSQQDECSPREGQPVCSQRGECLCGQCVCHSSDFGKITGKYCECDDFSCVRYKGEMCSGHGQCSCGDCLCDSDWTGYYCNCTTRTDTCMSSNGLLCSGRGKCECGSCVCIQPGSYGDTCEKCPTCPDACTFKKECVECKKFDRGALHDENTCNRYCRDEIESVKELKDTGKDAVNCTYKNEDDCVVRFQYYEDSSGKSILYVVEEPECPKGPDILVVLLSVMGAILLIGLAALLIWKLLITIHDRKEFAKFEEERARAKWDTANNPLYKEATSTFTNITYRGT
T1 sequence (P08514 32-887 limits assumed): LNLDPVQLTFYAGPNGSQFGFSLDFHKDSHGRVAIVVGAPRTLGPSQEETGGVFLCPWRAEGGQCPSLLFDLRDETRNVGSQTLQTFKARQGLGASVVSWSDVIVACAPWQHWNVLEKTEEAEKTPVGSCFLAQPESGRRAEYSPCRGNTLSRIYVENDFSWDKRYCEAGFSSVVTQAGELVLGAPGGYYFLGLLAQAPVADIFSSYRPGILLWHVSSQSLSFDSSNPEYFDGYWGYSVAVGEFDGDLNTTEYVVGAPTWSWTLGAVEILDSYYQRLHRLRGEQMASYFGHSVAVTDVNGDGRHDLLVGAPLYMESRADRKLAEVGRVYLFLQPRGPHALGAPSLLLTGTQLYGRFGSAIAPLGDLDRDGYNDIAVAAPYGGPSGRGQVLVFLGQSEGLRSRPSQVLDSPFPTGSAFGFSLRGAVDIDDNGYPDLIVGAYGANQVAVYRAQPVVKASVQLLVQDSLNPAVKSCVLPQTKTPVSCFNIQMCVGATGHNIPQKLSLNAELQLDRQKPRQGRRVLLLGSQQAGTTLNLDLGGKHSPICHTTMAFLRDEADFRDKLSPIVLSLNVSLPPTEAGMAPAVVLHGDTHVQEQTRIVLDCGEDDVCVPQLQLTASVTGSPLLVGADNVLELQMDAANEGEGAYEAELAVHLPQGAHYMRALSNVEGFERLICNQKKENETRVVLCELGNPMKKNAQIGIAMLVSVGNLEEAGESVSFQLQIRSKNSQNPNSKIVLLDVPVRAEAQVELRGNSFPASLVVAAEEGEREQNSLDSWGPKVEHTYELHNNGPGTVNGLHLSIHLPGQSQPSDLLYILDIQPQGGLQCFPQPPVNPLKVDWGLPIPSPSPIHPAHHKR
T1 sequence (P08514 891-1039 limits assumed): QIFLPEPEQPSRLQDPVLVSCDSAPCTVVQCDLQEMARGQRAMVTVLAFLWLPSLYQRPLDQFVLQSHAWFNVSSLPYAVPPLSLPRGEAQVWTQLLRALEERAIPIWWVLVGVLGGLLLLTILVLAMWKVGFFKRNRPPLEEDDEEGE

IC50 [1]: 600 nM
Compound: N=C(N)NCCCCCCCC(=O)N[C@@H](CC(=O)O)C(=O)N[C@@H](Cc1ccccc1)C(=O)O

IC50 [2]: 2000 nM
Compound: N=C(N)NCCCCCCCC(=O)N[C@@H](CC(=O)O)C(=O)N[C@@H](Cc1ccccc1)C1N=NN=N1

IC50 [3]: Not Active
IC50 [4]: Not Active
Compound: N=C(N)NCCCCCCCC(=O)N[C@@H](CC1N=NN=N1)C(=O)N[C@@H](Cc1ccccc1)C(=O)O

IC50 [1]: 30000 nM
Compound: N=C(N)NCCCCCCCC(=O)N[C@@H](CC(=O)O)C(=O)NCCc1ccccc1
